Cav32 inh: Cav3.2 calcium influx blockers – cell-based, Fluo-4 calcium fluorescence, FDSS, MLSMR library, primary screen; AID 449739, 2010; Voltage-dependent T-type calcium channel subunit alpha-1H (Homo sapiens), O95180; B-score at 10 µM; Cav3.2-expressing cells; active compounds read low; actives 4% (n = 100,000);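 active = single-dose well whose peak fluorescence ratio is a statistical outlier from its plate by either plate-standardised score or position-corrected B-score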
PTEN del growth: growth suppression of PTEN-null HCT116, primary screen, cell-based, CellTiter-Glo | HCT116 PTEN-null viability, 60 h; active compounds read low | viability, % at 10 µM | actives 1.2% (n = 140,000) | AID 827, 2007;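 active = viability at or below a set limit, 4 SD under the median of all tested compounds, cut at about 3.7% in these data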;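 also: PTEN knockout HCT116 line with beta catenin targeted HCT116 as companion control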
bCat KO growth: primary screen for growth suppressors in beta-catenin knockout HCT116 cells (colon tumor, human); HCT116 beta-catenin knockout viability, CellTiter-Glo, 60 h; active compounds read low; viability, % at 10 µM; actives 1.5% (n = 140,000);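 active = viability at or under a set limit, the compound median less 4 SD, cut at about 6% in these data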
Lung fibro prol: antiproliferative effect on LL 47 fibroblasts – human, LL 47 cells, CellTiter-Glo luminescence, primary screen; LL 47 human lung fibroblast viability, ATP luminescence; active compounds read low; viability, % at 10 µM; actives 1.1% (n = 85,000); AID 719, 2007;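 active = viability at or below 50% in the single dose screen; inactive = viability above 50%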;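 also: compound exposure lasted 72 h before the ATP readout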
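Material: human LL 47 lung fibroblast cells; quantity: 1,150 cells/well; medium: IMEM plus 15% FBS; doses: 0.1% DMSO in all compound wells; timing: overnight attachment after seeding, then 72 h compound exposure at 37 °C; detection: CellTiter-Glo luminescence; measure: % viability of median cell-only signal; controls: cell-only wells, no compound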
HUVEC inhibit: inhibitors of HUVEC proliferation, primary screen, cell-based, 384-well; CellTiter-Glo luminescence, 72 h; active compounds read low; viability, % at 10 µM (by protocol); actives 1.1% (n = 86,000);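 active = viability at or below 30%; inactive = viability above 30%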
H69AR inhibit: proliferation blockers of H69AR lung cancer cells, primary screen, cell-based, human, 86K library | H69AR lung tumor viability, ATP luminescence, 72 h; active compounds read low | actives 6% (n = 85,000) | viability, % at 10 µM;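 active = viability at or below 40%; inactive = viability above 40%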;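 also: multidrug resistant small cell line overexpressing MRP-1 efflux transporter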
Large screens that a line does not name were inactive. Most compounds without a hit are left out; they make up all but 7.1% or so of the library.

O=C(NCc1ccccc1)C(c1ccc(F)cc1)N(Cc1ccc2c(c1)OCO2)C(=O)Cn1nnc(-c2cccs2)n1 (centres undefined)	Cav32 inh -5.1
Cc1ccc(C2C3CSCC=C3C(C#N)=C(N)C2(C#N)C#N)cc1 (centres undefined)	none
Cc1ccc(CONC(=O)/N=C/N(C)C)cc1	none (no result: Lung fibro prol, HUVEC inhibit, H69AR inhibit)
COc1ccccc1N1CCN(CC(=O)c2c(C)[nH]c3cc(C)ccc23)CC1	Cav32 inh -4.2, H69AR inhibit 37
CCCCOc1ccc(Cl)cc1CSc1nnc(C)n1N	none
CC(Sc1nnc(NC2CCCCC2)s1)C(=O)Nc1ccc2c(c1)C(=O)c1ccccc1C2=O (centres undefined)	none (no result: Cav32 inh, Lung fibro prol, HUVEC inhibit, H69AR inhibit)
O=C(OCC(=O)N1CCN(c2ccccc2)CC1)c1ccco1	H69AR inhibit 29.5
Cc1ccc(SCC(=O)Nc2ccc(-c3nc4ccccc4[nH]3)cc2)cc1	none (no result: Cav32 inh, Lung fibro prol, HUVEC inhibit, H69AR inhibit)
O=C(NCc1cccnc1)/C(=C\c1ccc(-c2ccc(Cl)c(Cl)c2)o1)S(=O)(=O)c1ccccc1	PTEN del growth 1.5, bCat KO growth 1.8 (no result: Cav32 inh, Lung fibro prol, HUVEC inhibit, H69AR inhibit)
CC(Sc1nnc(-c2cccs2)n1-c1ccccc1)C(=O)NCc1ccc2c(c1)OCO2 (centres undefined)	H69AR inhibit 39
Cc1ccc(NC(=O)CSC2=C(C#N)C(c3ccco3)C3=C(CCCC3=O)N2)cc1 (centres undefined)	none
Cc1ccc(-c2nnc(CSc3nnc(COc4ccccc4)n3-c3ccccc3)o2)cc1	Cav32 inh -7
CC(=O)Nc1ccc(NC2=Nc3ccccc3N3C2=Nc2c(c(C)nn2-c2ccccc2)C3c2ccccc2)cc1 (centres undefined)	Lung fibro prol 33
CC1CCCN(C(=O)c2ccc3c(=O)n(Cc4ccc5c(c4)OCO5)c(=S)[nH]c3c2)C1 (centres undefined)	Cav32 inh -5.3
C=CCn1c(SC(C)C(=O)NCc2ccc3c(c2)OCO3)nc2scc(-c3ccccc3)c2c1=O (centres undefined)	H69AR inhibit 34
O=C(CCNc1cccc(Cl)c1)c1ccco1	H69AR inhibit 2.2
Cc1cnc(NC(=O)CCCc2nc3ccccc3s2)s1	Lung fibro prol 35, HUVEC inhibit 30
Cc1ccc(C)c(CN2CCCN(C(=O)Cn3ncc4c3-c3ccccc3OC4)C2)c1	Cav32 inh -6
Cc1csc(SCC(=O)Nc2nc3ccccc3s2)n1	none
Cc1cccc(C(=O)NCCN2CCOCC2)c1[N+](=O)[O-]	none (no result: Cav32 inh, Lung fibro prol, HUVEC inhibit, H69AR inhibit)
Cc1ccc(-c2nn3c(C)nnc3s2)cc1NC(=O)c1ccc(-c2ccc(Cl)cc2Cl)o1	PTEN del growth 3.2, bCat KO growth 2.3, Lung fibro prol 6.5, HUVEC inhibit 6.5
Cc1ccc(CNC(=O)c2cnccn2)cc1	none (no result: Cav32 inh, Lung fibro prol, HUVEC inhibit, H69AR inhibit)
CCOC(=O)Cc1nn2c(=O)cc(C)nc2s1	Cav32 inh -5
CC(C)CC(=O)NC(Nc1ccc([N+](=O)[O-])cc1)C(Cl)(Cl)Cl (centres undefined)	none (no result: Cav32 inh, Lung fibro prol, HUVEC inhibit, H69AR inhibit)
CC1CCCCC1NC(=O)CN1C(=O)CSc2cc(S(=O)(=O)N3CCCCCC3)ccc21 (centres undefined)	none (no result: Cav32 inh)
[O-][n+]1onc2c3cc(-c4ccccc4)nnc3ccc21	H69AR inhibit 17
N#CC1=C(SCC(=O)c2ccc(Cl)cc2)NC2=C(C(=O)CCC2)C1c1ccco1 (centres undefined)	H69AR inhibit 13
CN(C1=C(NC(=O)c2ccc(Cl)cc2)C(=O)c2ccccc2C1=O)c1ccccc1	PTEN del growth 1.6, bCat KO growth 1.6 (no result: Cav32 inh, Lung fibro prol, HUVEC inhibit, H69AR inhibit)
CCOC(=O)C(NCCCCl)c1ccccc1 (centres undefined)	none
NNC(=O)c1ccccc1CO	none (no result: PTEN del growth, bCat KO growth, Lung fibro prol, HUVEC inhibit, H69AR inhibit)
COc1ccc(OCc2nc3c4cc(OC)c(OC)cc4nc(=S)n3[nH]2)cc1	none (no result: Cav32 inh, Lung fibro prol, HUVEC inhibit, H69AR inhibit)
COc1ccc(/C(O)=C/c2nc3ccccc3n(-c3ccccc3)c2=O)cc1	H69AR inhibit 23
CNC(=O)COC(=O)[C@@H](Nc1ccc(S(=O)(=O)N2CCOCC2)cc1[N+](=O)[O-])C(C)C	none (no result: Cav32 inh, Lung fibro prol, HUVEC inhibit, H69AR inhibit)
O=C(/C=C/c1ccccc1)CC(O)(c1ccccc1)C(F)(F)F (centres undefined)	bCat KO growth 3.9, Lung fibro prol 35, HUVEC inhibit 26, H69AR inhibit 2.0 (no result: PTEN del growth)
O=C(Nc1ccc2nc(-c3cccs3)[nH]c2c1)c1cccs1	H69AR inhibit 39
O=C1CC(c2ccccc2)n2nc(NC(=O)c3ccccn3)nc2N1 (centres undefined)	H69AR inhibit 29.0
Cc1ccccc1-c1nc(CS(=O)(=O)CC(=O)NCc2ccccc2)c(C)o1	Cav32 inh -4.2
Cc1cc(NC(=O)CCC(=O)N(CC(=O)NC2CCCC2)c2ccc3c(c2)OCCO3)no1	none
N=C1c2ccccc2CN1NC(=O)c1cccc(S(=O)(=O)N2CCCC2)c1	none (no result: Cav32 inh, Lung fibro prol, HUVEC inhibit, H69AR inhibit)
Cc1cc(NC(=O)c2cnn3c(C(F)F)cc(-c4ccccc4)nc23)no1	H69AR inhibit 25
COC(C[C@H]1O[C@H]1[C@H](O)COCc1ccccc1)OC	none (no result: PTEN del growth, bCat KO growth, Lung fibro prol, HUVEC inhibit, H69AR inhibit)
COC(=O)c1ccc(CSc2nnc(NC(=O)C3CC(=O)N(Cc4ccc(C)cc4)C3)s2)cc1 (centres undefined)	none (no result: Cav32 inh, Lung fibro prol, HUVEC inhibit, H69AR inhibit)
C=CCn1c(=O)c(C(=O)Nc2ccccc2C(=O)OCC)c(O)c2ccccc21	none
S=c1[nH]ccn1-c1cccc(Cl)c1	none (no result: Cav32 inh, Lung fibro prol, HUVEC inhibit, H69AR inhibit)
O=C(Nc1ccccc1)c1ccccc1NS(=O)(=O)c1ccc(Cl)s1	Cav32 inh -8.7 (no result: Lung fibro prol, HUVEC inhibit, H69AR inhibit)
Cc1cc(NC(=O)CCC(=O)N(Cc2ccco2)C(C(=O)NC2CCCC2)c2ccccc2C)no1 (centres undefined)	Cav32 inh -7.4
Cc1ccccc1N1C(=O)CN(Cc2sccc2C)C1=S	none (no result: Cav32 inh, Lung fibro prol, HUVEC inhibit, H69AR inhibit)
Cc1ccc(C)c(-n2c(SCC(=O)Nc3nnc(C)s3)nnc2-c2ccoc2C)c1	none
Cc1cc2c3c(c1)C1(C(=O)N3C(C)(C)CC2C)C(C#N)=C(N)Oc2cc(O)ccc21 (centres undefined)	none
c1ccc(Nc2nc(N3CCCCC3)nc(N3CCCCC3)n2)cc1	none
COc1ccc2cc3c(N)nn(C(=O)Cc4ccccc4OC)c3nc2c1	HUVEC inhibit 28.0
CCOC(=O)N1CCN(C(=O)c2ccc3c(=O)n(Cc4ccc(Cl)cc4)c(=S)[nH]c3c2)CC1	H69AR inhibit 13 (no result: Cav32 inh)
Cc1nc(Cl)c(C(=O)NC(=O)Nc2cccc(C(F)(F)F)c2)c(C)c1[N+](=O)[O-]	H69AR inhibit 6.7
CC(C)(C)N(Cc1ccccc1)C(=O)c1ccc2c(c1)OCCO2	Cav32 inh -4.3
O=C(/C=C/c1ccccc1Cl)c1cccnc1	HUVEC inhibit 21, H69AR inhibit 1.2
O=C(CSc1nnc(Cc2cccs2)n1-c1ccccc1)NCc1ccc2c(c1)OCO2	Cav32 inh -4.7 (no result: Lung fibro prol)
Cc1cc2nnc(SCC(=O)NCc3cccs3)n2c2ccccc12	H69AR inhibit 24
O=C(NN1CCOCC1)c1cc(S(=O)(=O)Nc2cccc(C(F)(F)F)c2)ccc1Cl	none (no result: Cav32 inh, Lung fibro prol, HUVEC inhibit, H69AR inhibit)

Bioassay records deposited in PubChem by several laboratories.
